Laboratory results as given in PMC3082393 (Journal of medicinal chemistry, 2011).

Experiments:
[1] = system: H460 and T29Kt1 cells; test: Structure-activity statements from the cell viability assay; set-up: species or system human; conditions: based on IC50 values of Table 1
[2] = system: T29 and T29Kt1 cells; test: Levels of compound 34 in cells after treatment; format: cell-based; conditions: 10 μM, all time points up to 5 h after treatment, normalized with protein amount
Procedure, shortened: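 T29 and T29Kt1 cells at 80–90% confluence were given 10 μM test compound and collected by trypsin at time points up to 5 h. After a PBS wash, cells were lysed (M-PER) and homogenised, and supernatant protein was measured by BCA. Supernatant was deproteinised with 2 volumes of acetonitrile, spun at 4°C and concentrated under nitrogen. Drug was quantified by C18 HPLC (acetonitrile/water gradient, 230 nm) against an indole-methanol internal standard, then normalised to protein.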

[3] = system: phosphorylation of the CTD of RNA polymerase II; conditions: cited from earlier work
[4] = system: CDK9; conditions: ref Our previous study; cited from earlier work
[5] = system: CDK7; conditions: ref Our previous study; cited from earlier work
[6] = system: cancer cells that were highly susceptible to oncrasin-1; conditions: cancer cells highly susceptible to oncrasin-1; cited from earlier work

SMILES | Antitumor activity (structure-activity statement in words) [1] | also measured
Cc1cn(Cc2ccc(Cl)cc2)c2ccccc12 [Compound 66, 1-[(4-chlorophenyl)methyl]-1H-indole-3-methane] | dramatic reduction or complete loss of activity | –
CC(=O)OCc1cn(Cc2ccc(Cl)cc2)c2ccccc12 [Compound 60, 1-[(4-chlorophenyl)methyl]-1H-indole-3-methyl acetate] | equipotent to compound 35 | –
Cc1ccc(Cn2cc(CO)c3cc(F)ccc32)cc1 [Compound 55, 1-[(4-methylphenyl)methyl]-5-fluoro-1H-indole-3-methanol] | best potency | –
OCCc1cn(Cc2ccc(Cl)cc2)c2ccccc12 [Compound 56, 2-[1-[(4-chlorophenyl)methyl]-1H-indole-3-]ethanol] | dramatic reduction or complete loss of activity | –
Clc1cccc(Cn2cc(Cc3cn(Cc4cccc(Cl)c4)c4ccccc34)c3ccccc32)c1 [Compound 68, bis[1-[(3-chlorophenyl)methyl]-1H-indole-3-]methane] | complete loss of antitumor activity | –
O=Cc1cn(CCCOc2ccc(Cl)cc2)c2ccccc12 [Compound 15] | retained its activity and selectivity | –
Brc1cccc(Cn2cc(Cc3cn(Cc4cccc(Br)c4)c4ccccc34)c3ccccc32)c1 [Compound 69, bis[1-[(3-bromophenyl)methyl]-1H-indole-3-]methane] | complete loss of antitumor activity | –
OCc1cn(Cc2cccc(Cl)c2)c2ccccc12 [Compound 34, 1-[(3-chlorophenyl)methyl]-1H-indole-3-methanol] | – | Level of compound in T29 cells relative to T29Kt1 cells [2]: twice
CC(O)c1cn(Cc2ccc(Cl)cc2)c2ccccc12 (stereo not shown) [Compound 58, 1-[1-[(4-chlorophenyl)methyl]-1H-indole-3-] ethanol] | dramatic reduction or complete loss of activity | –
OCc1cn(Cc2ccc(Cl)cc2)c2ccc(F)cc12 [Compound 51, 1-[(4-chlorophenyl)methyl]-5-fluoro-1H-indole-3-methanol] | best potency | –
O=C(O)c1cn(Cc2ccccc2)c2ccccc12 [Compound 62] | dramatic reduction or complete loss of activity | –
COCc1cn(Cc2ccc(Cl)cc2)c2ccccc12 [Compound 59, 1-[(4-chlorophenyl)methyl]-1H-indole-3-methoxymethane] | dramatic loss of activity | –
O=Cc1cn(Cc2ccc(Cl)cc2)c2ccccc12 [Oncrasin-1, 1-[(4-chlorophenyl)methyl]-1H-indole-3-carboxaldehyde] | – | CTD phosphorylation in sensitive cancer cell lines [3]: suppressed phosphorylation; Direct inhibitory effect on CDK9 [4]: moderate; Direct inhibitory effect on CDK7 [5]: moderate
OCc1c[nH]c2ccccc12 [indole-3-carbinol] | – | Antitumor activity [6]: did not have observable antitumor activity
OCCCc1cn(Cc2ccccc2)c2ccccc12 [Compound 57] | dramatic reduction or complete loss of activity | –
O=C(O)c1cn(Cc2ccc(Cl)cc2)c2ccccc12 [Compound 63, 1-[(4-chlorophenyl)methyl]-1H-indole-3-carboxylic acid] | dramatic reduction or complete loss of activity | –
CC(C)Cn1cc(C=O)c2ccccc21 [Compound 22] | complete or partial loss of activity | –
